Source: ChEMBL document CHEMBL1629684, “Effects of ravuconazole treatment on parasite load and immune response in dogs experimentally infected with Trypanosoma cruzi” (Antimicrob Agents Chemother, 2010)
Activity calls are given as the source filed them.

What was measured:
[1] = system: Canis familiaris; assay: Immunostimulatory activity in mongrel dog infected with Trypanosoma cruzi Berenice-78 assessed as production of antibody IgG at 12 mg/kg, po BID for 90 days measured after 6 months by ELISA; format: functional, organism-based; design: dose 12 mg/kg; settings: Canis lupus familiaris
How it was run: (§1)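 Serum was taken before inoculation and then monthly until 6 months posttreatment, and stored at −80°C. ELISA plates were coated with alkaline extract of Y-strain parasites grown to exponential phase in LIT medium. Bound total IgG or IgG2 was detected with peroxidase-labeled anti-dog conjugates and read at 490 nm. Cutoff was the mean absorbance of 10 uninfected dogs plus 2 SD.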

[2] = system: Canis familiaris; assay: Immunostimulatory activity in mongrel dog infected with Trypanosoma cruzi Berenice-78 assessed as production of antibody IgG2 at 12 mg/kg, po BID for 90 days measured after 6 months by ELISA; format: functional, organism-based; design: dose 12 mg/kg; settings: Canis lupus familiaris; how it was run: as §1
[3] = system: Canis familiaris; assay: Immunostimulatory activity in mongrel dog infected with Trypanosoma cruzi Y assessed as production of antibody IgG at 12 mg/kg, po BID for 90 days measured after 6 months by ELISA; format: functional, organism-based; design: dose 12 mg/kg; settings: Canis lupus familiaris; how it was run: as §1
[4] = system: Canis familiaris; assay: Immunostimulatory activity in mongrel dog infected with Trypanosoma cruzi Y assessed as production of antibody IgG2 at 12 mg/kg, po BID for 90 days measured after 6 months by ELISA; format: functional, organism-based; design: dose 12 mg/kg; settings: Canis lupus familiaris; how it was run: as §1
[5] = system: Canis familiaris; assay: Toxicity in mongrel dog infected with Trypanosoma cruzi Berenice-78 assessed as weight loss at 12 mg/kg, po BID for 90 days started 12 to 22 days postinfection measured after 1 day; format: organism-based, Canis lupus familiaris; design: dose 12 mg/kg, route oral; settings: in vivo, 24 h
How it was run: (§2)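 Body weight gain, in kg, was recorded for infected dogs 1 day and 6 months after the end of oral b.i.d. treatment. Treated animals were compared with infected untreated and noninfected control groups.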

[6] = system: Canis familiaris; assay: Toxicity in mongrel dog infected with Trypanosoma cruzi Berenice-78 assessed as weight loss at 7 mg/kg, po BID for 90 days started 12 to 22 days postinfection measured after 1 day; format: organism-based, Canis lupus familiaris; design: dose 7 mg/kg, route oral; settings: in vivo, 24 h; how it was run: as §2
[7] = system: Canis familiaris; assay: Toxicity in mongrel dog infected with Trypanosoma cruzi Y assessed as weight loss at 12 mg/kg, po BID for 90 days started 12 to 22 days postinfection measured after 6 months; format: organism-based, Canis lupus familiaris; design: dose 12 mg/kg, route oral; settings: in vivo, 4383 h; how it was run: as §2
[8] = system: Canis familiaris; assay: Toxicity in mongrel dog infected with Trypanosoma cruzi Y assessed as weight loss at 7 mg/kg, po BID for 90 days started 12 to 22 days postinfection measured after 6 months; format: organism-based, Canis lupus familiaris; design: dose 7 mg/kg, route oral; settings: in vivo, 4383 h; how it was run: as §2
[9] = system: Canis familiaris; assay: Toxicity in mongrel dog infected with Trypanosoma cruzi Berenice-78 assessed as weight loss at 12 mg/kg, po BID for 90 days started 12 to 22 days postinfection measured after 6 months; format: organism-based, Canis lupus familiaris; design: dose 12 mg/kg, route oral; settings: in vivo, 4383 h; how it was run: as §2
[10] = system: Canis familiaris; assay: Toxicity in mongrel dog infected with Trypanosoma cruzi Berenice-78 assessed as weight loss at 7 mg/kg, po BID for 90 days started 12 to 22 days postinfection measured after 6 months; format: organism-based, Canis lupus familiaris; design: dose 7 mg/kg, route oral; settings: in vivo, 4383 h; how it was run: as §2
[11] = system: Trypanosoma cruzi; assay: Antimicrobial activity against Trypanosoma cruzi Y infected in mongrel dog assessed as suppression of microbial proliferation at 12 mg/kg, po BID started 12 to 22 days postinfection measured after 1 day; format: functional, organism-based; design: dose 12 mg/kg
How it was run: (§3)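 Mongrel dogs, 4 months old, dewormed and vaccinated, were inoculated with 2.0 × 10^3 bloodstream trypomastigotes/kg. Oral b.i.d. (q12h) dosing began 12 to 22 days postinfection, once parasitemia appeared. Dosing ran 90 days at 12 mg/kg and 60 days at 7 mg/kg, with 5 dogs per group. Parasitemia was read by fresh-blood examination of marginal ear vein blood from day 10 of infection until parasites were undetectable.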

[12] = system: Trypanosoma cruzi; assay: Antimicrobial activity against Trypanosoma cruzi Berenice-78 infected in mongrel dog assessed as suppression of microbial proliferation at 12 mg/kg, po BID started 12 to 22 days postinfection measured after 1 day; format: functional, organism-based; design: dose 12 mg/kg; how it was run: as §3
[13] = system: Trypanosoma cruzi; assay: Antimicrobial activity against Trypanosoma cruzi Y infected in mongrel dog assessed as suppression of microbial proliferation at 7 mg/kg, po BID started 12 to 22 days postinfection measured after 1 day; format: functional, organism-based; design: dose 7 mg/kg; how it was run: as §3
[14] = system: Trypanosoma cruzi; assay: Antimicrobial activity against Trypanosoma cruzi Berenice-78 infected in mongrel dog assessed as suppression of microbial proliferation at 7 mg/kg, po BID started 12 to 22 days postinfection measured after 1 day; format: functional, organism-based; design: dose 7 mg/kg; how it was run: as §3
[15] = system: Trypanosoma cruzi; assay: Antimicrobial activity against Trypanosoma cruzi Y infected in mongrel dog assessed as survival of dog at 12 mg/kg, po BID started 12 to 22 days postinfection measured after 1 day; format: functional
How it was run: (§4)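 Four-month-old mongrel dogs (five per group) received 2.0 × 10^3 Y or Berenice-78 bloodstream trypomastigotes/kg. Oral dosing began 12–22 days postinfection, when parasitemia was detected by fresh blood examination: 12 mg/kg q12h for 90 days, or 7 mg/kg q12h for 60 days. Ear-vein blood was checked from day 10. Mortality was expressed as the cumulative percentage of dead animals.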

[16] = system: Trypanosoma cruzi; assay: Antimicrobial activity against Trypanosoma cruzi Berenice-78 infected in mongrel dog assessed as survival of dog at 12 mg/kg, po BID started 12 to 22 days postinfection measured after 1 day; format: functional; how it was run: as §4
[17] = system: Trypanosoma cruzi; assay: Antimicrobial activity against Trypanosoma cruzi Y infected in mongrel dog assessed as survival of dog at 7 mg/kg, po BID started 12 to 22 days postinfection measured after 1 day; format: functional; how it was run: as §4
[18] = system: Trypanosoma cruzi; assay: Antimicrobial activity against Trypanosoma cruzi Berenice-78 infected in mongrel dog assessed as survival of dog at 7 mg/kg, po BID started 12 to 22 days postinfection measured after 1 day; format: functional; how it was run: as §4
[19] = system: Trypanosoma cruzi; assay: Antimicrobial activity against Trypanosoma cruzi Y infected in mongrel dog assessed as parasite level in blood of dog at 7 mg/kg, po BID started 12 to 22 days postinfection measured after 30 days by PCR analysis; format: functional
How it was run: (§5)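 Blood PCR for T. cruzi on treated dogs (n = 5 per group) at 1 and 6 months posttreatment. Each reaction took 2 μl blood DNA template in Tris-HCl pH 9.0, 75 mM KCl, 3.5 mM MgCl2 and 0.2 mM dNTPs. Cycling was 95°C 5 min, then 2 cycles annealing at 30°C, 33 cycles at 40°C, and 72°C 5 min. Products were run on 6% polyacrylamide and silver stained. Reported as rate of positive animals.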

[20] = system: Trypanosoma cruzi; assay: Antimicrobial activity against Trypanosoma cruzi Berenice-78 infected in mongrel dog assessed as parasite level in blood of dog at 7 mg/kg, po BID started 12 to 22 days postinfection measured after 30 days by PCR analysis; format: functional; how it was run: as §5
[21] = system: Canis familiaris; assay: Immunostimulatory activity in mongrel dog infected with Trypanosoma cruzi Berenice-78 assessed as production of antibody IgG at 12 mg/kg, po BID for 90 days measured up to 30 days by ELISA; format: functional, organism-based; design: dose 12 mg/kg; settings: Canis lupus familiaris; how it was run: as §1
[22] = system: Canis familiaris; assay: Immunostimulatory activity in mongrel dog infected with Trypanosoma cruzi Berenice-78 assessed as production of antibody IgG2 at 12 mg/kg, po BID for 90 days measured up to 30 days by ELISA; format: functional, organism-based; design: dose 12 mg/kg; settings: Canis lupus familiaris; how it was run: as §1
[23] = system: Canis familiaris; assay: Immunostimulatory activity in mongrel dog infected with Trypanosoma cruzi Berenice-78 assessed as production of antibody IgG at 7 mg/kg, po BID for 90 days measured up to 30 days by ELISA; format: functional, organism-based; design: dose 7 mg/kg; settings: Canis lupus familiaris; how it was run: as §1
[24] = system: Canis familiaris; assay: Immunostimulatory activity in mongrel dog infected with Trypanosoma cruzi Berenice-78 assessed as production of antibody IgG2 at 7 mg/kg, po BID for 90 days measured up to 30 days by ELISA; format: functional, organism-based; design: dose 7 mg/kg; settings: Canis lupus familiaris; how it was run: as §1
[25] = system: Canis familiaris; assay: Immunostimulatory activity in mongrel dog infected with Trypanosoma cruzi Berenice-78 assessed as production of antibody IgG at 7 mg/kg, po BID for 90 days measured after 6 months by ELISA; format: functional, organism-based; design: dose 7 mg/kg; settings: Canis lupus familiaris; how it was run: as §1
[26] = system: Canis familiaris; assay: Immunostimulatory activity in mongrel dog infected with Trypanosoma cruzi Berenice-78 assessed as production of antibody IgG2 at 7 mg/kg, po BID for 90 days measured after 6 months by ELISA; format: functional, organism-based; design: dose 7 mg/kg; settings: Canis lupus familiaris, in the assay text read “for 60 days” for “for 90 days”; how it was run: as §1
[27] = system: Canis familiaris; assay: Immunostimulatory activity in mongrel dog infected with Trypanosoma cruzi Y assessed as production of antibody IgG at 7 mg/kg, po BID for 90 days measured after 6 months by ELISA; format: functional, organism-based; design: dose 7 mg/kg; settings: Canis lupus familiaris, in the assay text read “for 60 days” for “for 90 days”; how it was run: as §1
[28] = system: Canis familiaris; assay: Immunostimulatory activity in mongrel dog infected with Trypanosoma cruzi Y assessed as production of antibody IgG2 at 7 mg/kg, po BID for 90 days measured after 6 months by ELISA; format: functional, organism-based; design: dose 7 mg/kg; settings: Canis lupus familiaris, in the assay text read “for 60 days” for “for 90 days”; how it was run: as §1
[29] = system: Trypanosoma cruzi; assay: Antitrypanosomal activity against Trypanosoma cruzi Y infected in mongrel dog assessed as reduction in INFgamma production in right atrium at 7 mg/kg, po BID after 180 days by semiquantitative RT-PCR; format: functional, organism-based; design: dose 7 mg/kg; settings: Cardiac atrium
How it was run: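 Dogs were euthanized 6 months after the end of treatment. RNA was extracted from the right atrium with acid guanidinium thiocyanate-phenol-chloroform. One microgram was DNase treated and reverse transcribed with oligo(dT) for 1 h at 42°C. IFN-γ or IL-10 cDNA was amplified with 1.5 mM MgCl2: 94°C 5 min, n cycles of 94/57/72°C, final extension 72°C 6 min. Expression was scored semiquantitatively against infected untreated and noninfected dogs.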

[30] = system: Trypanosoma cruzi; assay: Antitrypanosomal activity against Trypanosoma cruzi Y infected in mongrel dog assessed as reduction in IL10 production in right atrium at 7 mg/kg, po BID after 180 days by semiquantitative RT-PCR; settings: Cardiac atrium
[31] = system: Trypanosoma cruzi; assay: Antitrypanosomal activity against Trypanosoma cruzi Y infected in mongrel dog assessed as reduction in INFgamma production in right atrium at 7 mg/kg, po BID after 180 days by semiquantitative RT-PCR; settings: Cardiac atrium

Measured: Activity

O=C(Cn1ccnc1[N+](=O)[O-])NCc1ccccc1 [BENZNIDAZOLE]
Non-toxic: [7] | [8] | [9] | [10]
100%: [15] | [16] | [17] | [18]
inactive: [11] Non-toxic | [12] Non-toxic | [13] Non-toxic | [14] Non-toxic
Toxic: [5] | [6]
0%: [19] | [20]
active: all other assays above
